Reference: ChEMBL document CHEMBL4837214, “Design, synthesis, and biological evaluation of novel tetrahydroprotoberberine derivatives to reduce SREBPs expression for the treatment of hyperlipidemia” (Eur J Med Chem, 2021)
The source made the active and inactive calls. The calls are words filed in the database; no cut-off is given here.

Key:
Mus musculus [1] = test: […] activity in high fat diet-induced C57BL/6J mouse assessed as reduction in Scd mRNA level in liver at 170 to 340 mg/kg, po administered daily for 6 weeks by qRT-PCR analysis; format: functional, organism-based; settings: dose 170-340 mg/kg
Summary of the method: (§1)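 Male C57BL/6J mice, six weeks old, fed a 45%-fat diet (HFD) for 15 weeks; chow-fed mice served as controls. Obese mice were randomized to vehicle (0.1% w/v CMC-Na) or 170 or 340 mg/kg, gavaged daily for 6 weeks while diet continued. Body weight, food intake, organ weights, serum lipids, tissue histology (H&E, Oil red O), liver SREBP blots and liver qPCR followed.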

[2] = Toxicity in C57BL/6J mouse assessed as reduction in liver weight at 170 to 340 mg/kg, po measured every week for 6 weeks; format: organism-based; settings: in vivo, 1008 h, dose 170-340 mg/kg; summary of the method: as §1
Mus musculus [3] = test: Hypolipidemic activity in high fat diet-induced C57BL/6J mouse assessed as reduction in lipid accumulation in liver at 170 to 340 mg/kg, po administered daily for 6 weeks by Oil Red O staining based assay; format: functional, organism-based; settings: dose 170-340 mg/kg; summary of the method: as §1
Mus musculus [4] = test: […] activity in high fat diet-induced C57BL/6J mouse assessed as reduction in ACC mRNA level in liver at 170 to 340 mg/kg, po administered daily for 6 weeks by qRT-PCR analysis; format: functional, organism-based; settings: dose 170-340 mg/kg; summary of the method: as §1
[5] = Cmax in Sprague-Dawley rat at 10 mg/kg, po measured upto 24 hrs by LC-MS/MS analysis; format: ADME, organism-based; parameters: route oral, dose 10 mg/kg, time <=24; settings: in vivo
Summary of the method: (§2)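 Six SD rats split into two groups of three, dosed 1 mg/kg IV or 10 mg/kg orally. IV blood drawn at 2, 5, 15, 30 min and 1, 2, 4, 6, 8, 12 h. Oral blood drawn at 5, 15, 30 min and 1, 2, 4, 6, 8, 12, 24 h. Serum drug measured by LC/MS/MS. Parameters are the average of three runs.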

Mus musculus [6] = test: Hypolipidemic activity in high fat diet-fed C57BL/6J mouse assessed as reduction in epididymal fat/body weight ratio at 170 to 340 mg/kg/day, po administered for 6 weeks; format: functional, organism-based; settings: dose 170-340 mg/kg/day; summary of the method: as §1
HepG2 [7] = test: Down regulation of intracellular TC level in human HepG2 cells at 10 uM measured after 24 hrs; format: functional, cell-based
Summary of the method: (§3)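 HepG2 cells grown in six-well plates and exposed 24 h to compound at […]. Cells collected in PBS and sonicated (5 s on, 10 s off, 60 s total). Total cholesterol or triglyceride measured with a colorimetric determination kit.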

Mus musculus [8] = test: Hypolipidemic activity in high fat diet-induced C57BL/6J mouse assessed as reduction in serum TC level at 170 to 340 mg/kg, po administered daily for 6 weeks; format: functional, organism-based; settings: dose 170-340 mg/kg; summary of the method: as §1
Mus musculus [9] = test: Hypolipidemic activity in high fat diet-fed C57BL/6J mouse assessed as increase in brown fat/body weight ratio at 340 mg/kg/day, po administered for 6 weeks; format: functional, organism-based; summary of the method: as §1
[10] = Cmax in Sprague-Dawley rat at 1 mg/kg, iv measured upto 12 hrs by LC-MS/MS analysis; format: ADME, organism-based; parameters: route intravenous, dose 1 mg/kg, time <=12; settings: in vivo; summary of the method: as §2
HepG2 [11] = test: Effect on PCSK9 protein expression in human HepG2 cells at 10 uM incubated for 24 hrs by Western blotting analysis; format: functional, cell-based
Summary of the method: (§4)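 HepG2 cells treated 24 h at the indicated doses and lysed in RIPA buffer with protease inhibitors; protein quantified by BCA. Lysates run on 10% SDS-PAGE and blotted to nitrocellulose. After 5% milk block, primary antibody applied overnight at 4 °C and secondary 1 h at room temperature. β-actin served as loading reference.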

HepG2 [12] = test: Down regulation of SCD gene expression in human HepG2 cells by qRT-PCR analysis; format: functional, cell-based
[13] = Toxicity in high fat diet-induced C57BL/6J mouse assessed as change in heart morphology at 170 to 340 mg/kg, po administered for 6 weeks by H and E staining-based assay; format: organism-based; settings: in vivo, 1008 h, dose 170-340 mg/kg; summary of the method: as §1
HepG2 [14] = test: Down regulation of precursor and mature forms of SREBP-2 protein expression in human HepG2 cells after 24 hrs by Western blotting analysis; format: functional, cell-based; settings: dose 5-80 µM; summary of the method: as §4
[15] = Clearance in Sprague-Dawley rat at 10 mg/kg, po measured upto 24 hrs by LC-MS/MS analysis; format: ADME, organism-based; settings: in vivo; summary of the method: as §2
[16] = MRT (0 to infinity) in Sprague-Dawley rat at 1 mg/kg, iv measured upto 12 hrs by LC-MS/MS analysis; format: ADME, organism-based; settings: in vivo; summary of the method: as §2
[17] = Toxicity in high fat diet-induced C57BL/6J mouse assessed as reduction in body weight at 170 to 340 mg/kg, po measured every week for 6 weeks; format: organism-based; settings: in vivo, 1008 h, dose 170-340 mg/kg; summary of the method: as §1
Mus musculus [18] = test: Hypoglycemic activity in high fat diet-induced C57BL/6J mouse assessed as improvement in glucose tolerance at 170 to 340 mg/kg, po administered daily for 6 weeks and measured up to 120 mins by OGTT method; format: functional, organism-based; settings: dose 170-340 mg/kg; summary of the method: as §1
HepG2 [19] = test: Down regulation of LDLR gene expression in human HepG2 cells by qRT-PCR analysis; format: functional, cell-based
[20] = Toxicity in high fat diet-induced C57BL/6J mouse assessed as change in kidney morphology at 170 to 340 mg/kg, po administered for 6 weeks by H and E staining-based assay; format: organism-based; settings: in vivo, 1008 h, dose 170-340 mg/kg; summary of the method: as §1
[21] = AUC (0 to infinity) in Sprague-Dawley rat at 1 mg/kg, iv measured upto 12 hrs by LC-MS/MS analysis; format: ADME, organism-based; parameters: route intravenous, dose 1 mg/kg, time <=12; settings: in vivo
Summary of the method: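 Six SD rats split into two groups (n=3 each), dosed once either intravenously at 1 mg/kg or orally at 10 mg/kg. Blood sampled at 2 min–12 h after IV dosing and at 5 min–24 h after oral dosing. Serum drug level measured by LC/MS/MS. AUC0-∞ is the mean of three runs.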

HepG2 [22] = test: Down regulation of intracellular TG level in human HepG2 cells at 10 uM measured after 24 hrs; format: functional, cell-based; summary of the method: as §3
[23] = Half life in Sprague-Dawley rat at 1 mg/kg, iv measured upto 12 hrs by LC-MS/MS analysis; format: ADME, organism-based; settings: in vivo; summary of the method: as §2
Mus musculus [24] = test: […] activity in high fat diet-induced C57BL/6J mouse assessed as reduction in Fasn mRNA level in liver at 170 to 340 mg/kg, po administered daily for 6 weeks by qRT-PCR analysis; format: functional, organism-based; settings: dose 170-340 mg/kg; summary of the method: as §1
[25] = Clearance in Sprague-Dawley rat at 1 mg/kg, iv measured upto 12 hrs by LC-MS/MS analysis; format: ADME, organism-based; settings: in vivo; summary of the method: as §2
HepG2 [26] = test: Down regulation of ACC gene expression in human HepG2 cells by qRT-PCR analysis; format: functional, cell-based
[27] = MRT (0 to infinity) in Sprague-Dawley rat at 10 mg/kg, po measured upto 24 hrs by LC-MS/MS analysis; format: ADME, organism-based; settings: in vivo; summary of the method: as §2
Mus musculus [28] = test: Hypolipidemic activity in high fat diet-induced C57BL/6J mouse assessed as reduction in SREBPs expression in liver at 170 to 340 mg/kg, po administered daily for 6 weeks by Western blot analysis; format: functional, organism-based; settings: dose 170-340 mg/kg; summary of the method: as §1

Which Activity (Mus musculus [1]) does the source give for `COc1ccc2c(c1OCC1CCCCC1)CN1CCc3cc4c(cc3C1C2)OCO4` (stereo not drawn) here?
The Activity was “Active”.

What about the Activity [2] of the same molecule?
The Activity was “Toxic”.

What about the Activity (Mus musculus [3]) of the same molecule?
Its Activity is “Active”.

And the Activity (Mus musculus [4])?
The Activity was “Active”.

And the Cmax [5]?
The Cmax was 0.428 µg/mL.

And the Activity (Mus musculus [6])?
The Activity was “Active”.

And the Activity (HepG2 [7])?
Its Activity is “Active”.

And the Activity (Mus musculus [8])?
The Activity was “Active”.

What about the Activity (Mus musculus [9]) of the same molecule?
Its Activity is “Active”.

And the Cmax [10]?
Its Cmax is 0.901 µg/mL.

And the Activity (HepG2 [11])?
The Activity was “inactive”.

And the Activity (HepG2 [12])?
The Activity was “Active”.

What about the Activity [13] of the same molecule?
Its Activity is “Non-Toxic”.

And the Activity (HepG2 [14])?
The Activity was “Dose-Dependent Effect”.

What about the CL [15] of the same molecule?
Its CL is 0.511 L/h/kg.

What about the MRT inf [16] of the same molecule?
The MRT inf was 3.18 h.

What about the Activity [17] of the same molecule?
The Activity was “Toxic”.

And the Activity (Mus musculus [18])?
Its Activity is “Active”.

What about the Activity (HepG2 [19]) of the same molecule?
The Activity was “Active”.

What about the Activity [20] of the same molecule?
The Activity was “Non-Toxic”.

What about the AUC(0-inf) [21] of the same molecule?
Its AUC(0-inf) is 0.659 µg·h/mL.

What about the Activity (HepG2 [22]) of the same molecule?
Its Activity is “Active”.

What about the half-life [23] of the same molecule?
The half-life was 4.95 h.

And the Activity (Mus musculus [24])?
The Activity was “Active”.

And the clearance [25]?
Its clearance is 1.54 L/h/kg.

What about the Activity (HepG2 [26]) of the same molecule?
The Activity was “Active”.

What about the MRT inf [27] of the same molecule?
The MRT inf was 8.03 h.

And the Activity (Mus musculus [28])?
Its Activity is “Active”.
